Test results from ChEMBL document CHEMBL2429753, “Synthesis and chemical and biological comparison of nitroxyl- and nitric oxide-releasing diazeniumdiolate-based aspirin derivatives” (J Med Chem, 2013).
Values belong to the compound of their own block, whether it stands above or below them. The source made the active and inactive calls. No cut-off for these calls is given here.

Tests used:
Rattus norvegicus [1] = experiment: Antiinflammatory activity in po dosed Sprague-Dawley rat assessed as inhibition of carrageenan-induced paw edema administered 1 hr prior to carrageenan challenge measured after 3 hrs; type: functional; conditions: read-out: ID50 (the source's name)
In short: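 Rats 160-180 g (n = 3) given compound by gavage at 0.8 mmol/kg, suspended in 1% methyl cellulose in water; controls received vehicle. After 1 h, 100 μL of 1% carrageenan in 0.9% NaCl injected into the right hind paw. Paw volume read by plethysmometer at 0 and 3 h. ID50 taken from dose-response curves as the dose halving the control inflammatory response.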

[2] = Drug metabolism of the compound in guinea pig serum assessed as aspirin formation at 100 uM after 40 mins by HPLC analysis; type: ADME, cell-free, Cavia porcellus
In short: (§1)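 Compound added at 100 μM final to 0.1 M phosphate buffer, pH 7.4, with 50 μM DTPA and 2% guinea pig serum, preheated to 37°C. Reaction followed over time by reversed-phase C18 HPLC with a water/acetonitrile gradient containing 0.1% formic acid. Products identified by co-elution with authentic standards.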

[3] = Drug metabolism in guinea pig serum assessed as NONO-salicylate formation at 100 uM after 40 mins by HPLC analysis; type: ADME, cell-free, Cavia porcellus; in short: as §1
[4] = Drug metabolism of the compound in PBS buffer assessed as salicylate formation at pH 10 by NMR spectroscopy; type: physicochemical
[5] = Prodrug conversion of the compound assessed as conversion of MbO2 to metMb at 250 uM by spectrophotometry; type: ADME
In short: (§2)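 MbO2 (50 μM) exposed to compound at 37°C in pH 7.4 buffer (50 μM DTPA), with or without 2% guinea pig serum and with or without 1 mM GSH. Formation of metMb followed spectrally at 30-900 s intervals for 800 s to 6 h. MbO2 autoxidation monitored separately every 600 s over 12 h. n = 3.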

Rattus norvegicus [6] = experiment: Toxicity in Sprague-Dawley rat assessed as stomach ulcer at 1.38 mmol/kg, po after 6 hrs relative to aspirin; type: organism-based; conditions: in vivo
In short: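 Rats fasted 24 h with water allowed, then dosed orally at 1.38 mmol/kg in 1% methylcellulose vehicle; controls received vehicle. Killed by CO2 at 6 h. Stomachs examined under a magnifying glass and ulcers scored by number and size (1 mm = 1; 1-2 mm = 2; >2 mm = length in mm). Ulcer index = total ulcer length per stomach averaged over animals (n = 4).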

[7] = Drug metabolism of the compound in PBS buffer assessed as accumulation of DEA/NO at pH 10 by NMR spectroscopy; type: physicochemical
[8] = Prodrug activation in guinea pig serum assessed as HNO release at 100 uM at pH > 6 by electrochemical detection method; design: species or system Cavia porcellus
In short: (§3)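 NO electrode equilibrated at room temperature in buffer of the chosen pH containing 50 μM DTPA and 2% guinea pig serum. Compound added at 100 μM (0.1% DMSO) and maximum current recorded; triplicate additions. HNO measured indirectly after adding 1 mM ferricyanide to oxidize it to NO. Mean ± SD, n = 3.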

HUVEC = experiment: Cytotoxicity against human HUVEC cells up to 100 uM after 48 hrs by MTT assay; type: cell-based
In short: (§4)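 A549 cells in RPMI 1640 with 10% FBS, and HUVECs in endothelial growth medium, both at 37°C in 5% CO2. Seeded at 8,000-10,000 per well, grown overnight, then exposed to 0-200 μM for 48 h. MTT (10 μL of 2 mg/mL) added for 1 h at 37°C, formazan dissolved in DMSO and read at 550 nm. n = 3 for A549, n = 1 for HUVEC, each at least in triplicate.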

[9] = Drug metabolism of the compound in PBS buffer assessed as aspirin formation; type: physicochemical
[10] = Prodrug activation in guinea pig serum assessed as HNO release at 100 uM at pH < 6 by electrochemical detection method; design: species or system Cavia porcellus; in short: as §3
[11] = Half life of the compound at pH 7.4 in presence of guinea pig serum; type: physicochemical
[12] = Drug metabolism of the compound in PBS buffer assessed as accumulation of DEA/NO at pH 10 after 10 mins by NMR spectroscopy; type: physicochemical; conditions: pH 10, 10 min
A549 [13] = experiment: Cellular uptake in human A549 cells assessed as HNO/NO release at 10 uM by fluorescence asay; type: ADME, cell-based; conditions: a549, 10 µM
In short: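 A549 cells seeded at 60,000 per well and grown 4 h, then loaded with 10 μM DAF-FM diacetate in PBS for 75 min at 37°C and washed three times. Compound added at 10 μM final (prodrugs from DMSO stock, ionic NONOates from 10 mM NaOH stock). Fluorescence at 535 nm (excitation 485 nm) followed over time at 37°C. n = 2, six replicates per plate.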

[14] = Drug metabolism in guinea pig serum assessed as NONO-salicylate formation at 100 uM after 5 mins by HPLC analysis; type: ADME, cell-free, Cavia porcellus; in short: as §1
[15] = Drug metabolism in guinea pig serum assessed as aspirin formation at 100 uM after 5 mins by HPLC analysis; type: ADME, cell-free, Cavia porcellus; in short: as §1
[16] = Prodrug conversion in guinea pig serum assessed as conversion of MbO2 to metMb at 50 uM by spectrophotometr; type: ADME, Cavia porcellus; in short: as §2
[17] = Drug metabolism of the compound in PBS buffer at pH 10 after 90 mins by NMR spectroscopy; type: physicochemical; conditions: pH 10, 1.5 h
[18] = Drug metabolism of the compound in PBS buffer assessed as aspirin formation at pH 10 by NMR spectroscopy; type: physicochemical
[19] = Half life of the compound at pH 7.4; type: physicochemical
A549 [20] = experiment: Cytotoxicity against human A549 cells after 48 hrs by MTT assay; type: functional, cell-based; conditions: A549, 48 h; in short: as §4
[21] = Stability in mouse cardiomyocytes after 20 to 30 mins; type: ADME, cell-based; conditions: cardiomyocyte
[22] = Prodrug conversion in guinea pig serum assessed as conversion of MbO2 to metMb at 100 uM by spectrophotometry; type: ADME, Cavia porcellus; conditions: 50 or 250 µM, in the assay text read “at 50 or 250 uM” for “at 100 uM”; in short: as §2
Serum = experiment: Drug metabolism in fetal bovine serum by HPLC analysis; type: ADME, cell-free, Bos taurus; conditions: cattle
[23] = Cardioprotective effect in mouse cardiomyocytes assessed as increase in whole calcium transient at 500 uM by confocal laser scanning microscopy relative to control; type: functional, cell-based; conditions: Cardiomyocyte
In short: (§5)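 Ventricular myocytes from wild-type mice aged 2-4 months, anesthetized with ip pentobarbital 100 mg/kg, superfused with compound at 500 μM. Sarcomere shortening imaged under 0.5 Hz field stimulation and length tracked by real-time Fourier transform. Relaxation taken as time from peak shortening to 50% relaxation. Ca2+ transients read by confocal microscopy after fluo-4/AM loading (20 μM, 30 min). n = 12 cells.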

[24] = biological target: T1, Prostaglandin G/H synthase 2 (Homo sapiens) (UniProt P35354); experiment: Inhibition of COX-2 mediated PGE2 production in human A549 cells at 25 to 50 uM after 24 hrs by EIA; type: cell-based
T1 sequence (whole entry): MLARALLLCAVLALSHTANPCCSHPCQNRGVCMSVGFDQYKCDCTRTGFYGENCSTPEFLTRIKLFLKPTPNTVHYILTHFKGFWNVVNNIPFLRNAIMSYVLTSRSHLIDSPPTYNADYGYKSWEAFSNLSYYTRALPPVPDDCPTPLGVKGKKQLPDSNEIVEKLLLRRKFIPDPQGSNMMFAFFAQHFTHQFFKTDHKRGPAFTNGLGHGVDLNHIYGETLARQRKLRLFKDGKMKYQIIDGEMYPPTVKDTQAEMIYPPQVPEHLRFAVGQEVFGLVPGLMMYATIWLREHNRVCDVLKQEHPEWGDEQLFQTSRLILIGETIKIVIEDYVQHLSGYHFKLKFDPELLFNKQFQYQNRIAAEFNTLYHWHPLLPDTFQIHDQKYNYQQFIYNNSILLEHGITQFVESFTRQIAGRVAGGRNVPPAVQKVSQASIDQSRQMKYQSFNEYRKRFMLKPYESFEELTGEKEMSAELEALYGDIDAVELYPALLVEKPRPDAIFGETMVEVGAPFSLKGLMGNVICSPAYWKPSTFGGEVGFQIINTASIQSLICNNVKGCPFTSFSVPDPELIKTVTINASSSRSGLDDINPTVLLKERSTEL
In short: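 A549 cells seeded at 50,000 per well and grown 12 h, then treated with 25 or 50 μM (0.1% DMSO) for 24 h at 37°C. PGE2 in the supernatant measured by competitive AChE-tracer EIA: overnight incubation at 4°C, Ellman's reagent development, […]. Run in triplicate.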

[25] = Drug metabolism of the compound in PBS buffer assessed as isopropanol formation at pH 10 by NMR spectroscopy; type: physicochemical
[26] = Cardioprotective effect in mouse cardiomyocytes assessed as myocyte contractility measured as sarcomere shortening at 500 uM relative to control; type: functional, cell-based; conditions: Cardiomyocyte; in short: as §5
[27] = Drug metabolism of the compound in PBS buffer assessed as salicylate formation at pH 7.4; type: physicochemical
[28] = Drug metabolism of the compound in PBS buffer assessed as acetate formation at pH 10 by NMR spectroscopy; type: physicochemical
[29] = Drug metabolism of the compound in PBS buffer assessed as formaldehyde formation at pH 10 by NMR spectroscopy; type: physicochemical
[30] = biological target: Glyceraldehyde-3-phosphate dehydrogenase (Homo sapiens) (UniProt P04406); experiment: Inhibition of GAPDH in human A549 cells at 100 uM after 1 hr by fluorescence assay; type: cell-based
In short: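 A549 cells seeded at 30,000 per well, grown overnight and treated with 100 μM for 1 h at 37°C. Cells lysed 20 min at 4°C in KAlert buffer. Lysate mixed with KAlert mastermix and GAPDH activity read as fluorescence at 570 nm (excitation 540 nm). Mean ± SD of triplicate; one-way ANOVA against control.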

[31] = Cardioprotective effect in mouse cardiomyocytes assessed as reduction in time required for half relaxation from peak shortening at 500 uM relative to control; type: functional, cell-based; design: scale not given: the % may be the effect or the level left; conditions: Cardiomyocyte; in short: as §5
[32] = Half life of the compound; type: physicochemical

Sequence of Glyceraldehyde-3-phosphate dehydrogenase (Homo sapiens) (P04406 2-335 limits assumed): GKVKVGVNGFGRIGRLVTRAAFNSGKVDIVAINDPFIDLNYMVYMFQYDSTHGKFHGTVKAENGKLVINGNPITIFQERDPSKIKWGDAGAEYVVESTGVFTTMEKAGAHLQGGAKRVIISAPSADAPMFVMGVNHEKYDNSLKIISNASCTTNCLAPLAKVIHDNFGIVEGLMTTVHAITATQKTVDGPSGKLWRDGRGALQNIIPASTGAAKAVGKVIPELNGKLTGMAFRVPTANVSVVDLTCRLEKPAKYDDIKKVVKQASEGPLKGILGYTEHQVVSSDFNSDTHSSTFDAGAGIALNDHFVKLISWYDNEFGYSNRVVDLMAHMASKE

Compound: CC(=O)Oc1ccccc1C(=O)O [ASPIRIN]
- ED50 (Rattus norvegicus [1]): 129 mg/kg

- Drug metabolism [2]: Active
Compound: CC(C)N/[N+]([O-])=N/OCOC(=O)c1ccccc1O

- Drug metabolism [3]: Not Active
Compound: CCN(CC)/[N+]([O-])=N/OCOC(=O)c1ccccc1O

- Drug metabolism [4]: Active
- Drug metabolism [5]: Active
- Drug metabolism [7]: Active
- Drug metabolism [8]: Not Active
- Drug metabolism [9]: Active
- Drug metabolism [10]: Not Active
- half-life [11]: 13 min
- Drug metabolism [12]: Active
- Drug uptake (A549 [13]): Active
- Drug metabolism [14]: Active
- Drug metabolism [15]: Active
- Drug metabolism [16]: Active
- Drug metabolism [17]: Not Active
- Drug metabolism [18]: Active
- half-life [19]: 36 h
Compound: CCN(CC)/[N+]([O-])=N/OCOC(=O)c1ccccc1OC(C)=O
- UI (Rattus norvegicus [6]): 0
- Activity (HUVEC): Non-toxic
- ED50 (Rattus norvegicus [1]): 169 mg/kg
- IC50 (A549 [20]): 135 µM

- Stability [21]: Stable
- Drug metabolism [4]: Active
- Drug metabolism [22]: Active
- Drug metabolism (Serum): Active
- Drug metabolism [5]: Active
- Drug metabolism [8]: Active
- inhibition [24]: Active
- Drug metabolism [10]: Not Active
- half-life [11]: 18 min
- Drug metabolism [25]: Active
- Drug uptake (A549 [13]): Active
- Drug metabolism [14]: Active
- Drug metabolism [27]: Active
- Drug metabolism [15]: Active
- Drug metabolism [28]: Active
- Drug metabolism [29]: Active
- inhibition [30]: Active
- half-life [19]: 7.5 h
Compound: CC(=O)Oc1ccccc1C(=O)OCO/N=[N+](\[O-])NC(C)C
- UI (Rattus norvegicus [6]): 3.3
- Activity [23]: 24%
- Activity (HUVEC): Non-toxic
- ED50 (Rattus norvegicus [1]): 121 mg/kg
- Activity [26]: 201%
- Activity [31]: 17%
- IC50 (A549 [20]): 90 µM

Compound: CCN(CC)/[N+]([O-])=N/[O-].[Na+]
- half-life [32]: 2.5 min

- half-life [32]: 5.7 min
Compound: CC(C)N[N+]([O-])=N[O-].[Na+]
